Source: ChEMBL document CHEMBL3352791, “Thioaryl naphthylmethanone oxime ether analogs as novel anticancer agents” (J Med Chem, 2014)
Active and inactive are the calls of the source. The calls are words filed in the database; no cut-off is given here.

Tests used:
MCF7 [1] = experiment: Cell cycle arrest in human […] cells assessed as accumulation at subG1 phase at 7.5 uM by propidium iodide staining by FACS analysis (reference value: 0.1%); format: functional
HEK293 = experiment: Antiproliferative activity against HEK293 cells after 24 hrs by MTT assay; format: functional, cell-based; conditions: Homo sapiens, HEK293, 24 h
Outline: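 MTT viability: cells seeded at 1×10^4 per well in DMEM with 10% FBS, left to adhere overnight, then serum-starved 4 h. Compounds were given at a range of doses, with 0.1% DMSO vehicle as control. EC50 was taken from dose-response curves spanning 100nM-50µM. Data are mean ± SEM from at least three independent experiments.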

MCF7 [2] = experiment: Cell cycle arrest in human […] cells assessed as accumulation at G2 phase at 2.5 uM by propidium iodide staining by FACS analysis (reference value: 10.96%); format: functional
MDA-MB-231 [3] = experiment: Cell cycle arrest in human […] cells assessed as accumulation at S phase at 2.5 uM by propidium iodide staining by FACS analysis (reference value: 13.72%); format: functional
MDA-MB-231 [4] = experiment: Cell cycle arrest in human […] cells assessed as accumulation at S phase at 7.5 uM by propidium iodide staining by FACS analysis (reference value: 13.72%); format: functional
MDA-MB-231 [5] = experiment: Antiproliferative activity against human ER-positive MDA-MB-231 cells after 72 hrs by MTT assay; format: functional, cell-based; conditions: MDA-MB-231, 72 h
MCF7 [6] = experiment: Antitumor activity against human MCF7 cells xenografted in NIH-3 mouse assessed as reduction in tumor volume at 16 mg/kg, po for 25 days relative to control; format: functional; conditions: MCF7, 600 h
MCF7 [7] = experiment: Cell cycle arrest in human […] MCF7 cells assessed as accumulation at S phase at 2.5 uM by propidium iodide staining by FACS analysis (reference value: 24.76%); format: functional
MCF7 [8] = experiment: Cell cycle arrest in human […] cells assessed as accumulation at G2 phase at 5 uM by propidium iodide staining by FACS analysis (reference value: 10.96%); format: functional
MCF7 [9] = experiment: Cytotoxicity against human […] cells assessed as cell viability at 5 uM by MTT assay in presence of z-IETD-FMK caspase-8 inhibitor; format: functional, cell-based
Outline: (§1)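 Cells seeded 1×10^4/well in DMEM with 10% FBS, adhered overnight, serum-starved 4 h; pre-incubated 2 h with Z-IETD-FMK or Z-LEHD-FMK (10µM each), then 5μM compound for a further 24 h; viability by MTT.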

[10] = biological target: Epidermal growth factor receptor (Homo sapiens) (UniProt P00533); experiment: Inhibition of EGF-induced EGFR phosphorylation at Tyr845 in human MDA-MB-231 cells at 1 uM by ELISA; format: cell-based
Epidermal growth factor receptor (Homo sapiens), sequence (P00533 whole entry): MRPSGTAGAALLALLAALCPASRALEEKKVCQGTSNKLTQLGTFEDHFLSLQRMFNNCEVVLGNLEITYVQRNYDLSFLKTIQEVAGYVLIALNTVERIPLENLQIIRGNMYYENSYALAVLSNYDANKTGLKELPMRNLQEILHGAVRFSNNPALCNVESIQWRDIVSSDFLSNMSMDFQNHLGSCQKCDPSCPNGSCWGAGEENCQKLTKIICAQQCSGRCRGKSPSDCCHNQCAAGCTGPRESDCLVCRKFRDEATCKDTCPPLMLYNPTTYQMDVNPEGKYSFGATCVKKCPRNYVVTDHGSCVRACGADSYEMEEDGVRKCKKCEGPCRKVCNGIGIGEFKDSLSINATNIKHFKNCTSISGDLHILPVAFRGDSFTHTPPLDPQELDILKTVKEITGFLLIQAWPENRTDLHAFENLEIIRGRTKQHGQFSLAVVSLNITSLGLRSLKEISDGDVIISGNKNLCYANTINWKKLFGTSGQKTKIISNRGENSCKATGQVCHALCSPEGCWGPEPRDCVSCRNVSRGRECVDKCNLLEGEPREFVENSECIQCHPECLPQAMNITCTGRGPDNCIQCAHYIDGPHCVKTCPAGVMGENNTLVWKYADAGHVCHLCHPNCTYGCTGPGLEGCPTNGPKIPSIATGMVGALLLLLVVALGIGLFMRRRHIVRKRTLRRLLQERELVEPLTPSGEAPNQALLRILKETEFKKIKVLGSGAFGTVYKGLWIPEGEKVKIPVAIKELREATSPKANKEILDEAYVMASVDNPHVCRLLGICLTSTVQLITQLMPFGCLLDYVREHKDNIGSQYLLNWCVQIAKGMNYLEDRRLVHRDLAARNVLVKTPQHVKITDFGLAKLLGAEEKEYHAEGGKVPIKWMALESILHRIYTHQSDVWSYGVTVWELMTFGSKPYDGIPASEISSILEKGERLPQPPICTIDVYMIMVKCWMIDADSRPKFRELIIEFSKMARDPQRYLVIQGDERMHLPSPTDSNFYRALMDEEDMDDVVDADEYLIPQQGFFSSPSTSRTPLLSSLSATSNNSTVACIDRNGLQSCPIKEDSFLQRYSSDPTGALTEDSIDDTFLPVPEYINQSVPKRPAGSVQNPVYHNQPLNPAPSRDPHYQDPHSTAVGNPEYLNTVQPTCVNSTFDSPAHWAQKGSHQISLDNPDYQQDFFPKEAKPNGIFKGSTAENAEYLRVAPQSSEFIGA
Outline: (§2)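 MDA-MB-231 cells pretreated 1 h in serum-free medium, then EGF-stimulated for 15 min and lysed. Equal lysate protein (Bradford) assayed by ELISA kits for p-EGFR (Tyr1068, Tyr845, Tyr1173) and p-HER2. Absorbance read at 450 nm, normalized to total EGFR or HER2.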

MDA-MB-231 [11] = experiment: Cytotoxicity against human […] cells assessed as cell viability at 5 uM by MTT assay in presence of z-IETD-FMK caspase-8 inhibitor; format: functional, cell-based; outline: as §1
[12] = biological target: Signal transducer and activator of transcription 3 (Homo sapiens) (UniProt P40763); experiment: Inhibition of basal level STAT3 phosphorylation in human MCF7 cells at 1 uM by ELISA; format: cell-based
Signal transducer and activator of transcription 3 (Homo sapiens), sequence (P40763 whole entry): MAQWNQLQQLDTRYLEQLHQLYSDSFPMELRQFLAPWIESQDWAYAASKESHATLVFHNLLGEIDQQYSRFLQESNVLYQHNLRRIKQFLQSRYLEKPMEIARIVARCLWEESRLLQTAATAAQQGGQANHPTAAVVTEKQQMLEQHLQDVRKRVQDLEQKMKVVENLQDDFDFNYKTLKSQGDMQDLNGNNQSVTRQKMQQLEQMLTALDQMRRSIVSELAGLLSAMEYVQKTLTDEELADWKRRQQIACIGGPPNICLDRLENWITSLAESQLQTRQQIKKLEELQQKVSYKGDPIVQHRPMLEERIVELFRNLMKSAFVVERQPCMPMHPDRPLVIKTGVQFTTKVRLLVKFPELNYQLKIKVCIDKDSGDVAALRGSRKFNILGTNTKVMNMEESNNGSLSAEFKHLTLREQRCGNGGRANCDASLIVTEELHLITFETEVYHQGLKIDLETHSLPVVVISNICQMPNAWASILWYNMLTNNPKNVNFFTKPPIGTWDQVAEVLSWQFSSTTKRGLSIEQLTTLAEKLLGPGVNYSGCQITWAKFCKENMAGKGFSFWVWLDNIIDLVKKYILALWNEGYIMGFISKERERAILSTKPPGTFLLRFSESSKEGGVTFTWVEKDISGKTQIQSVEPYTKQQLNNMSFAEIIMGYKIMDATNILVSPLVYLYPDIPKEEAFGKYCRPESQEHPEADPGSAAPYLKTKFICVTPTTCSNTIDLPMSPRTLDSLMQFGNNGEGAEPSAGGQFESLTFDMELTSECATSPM

MDA-MB-231 [13] = experiment: Inhibition of VEGF-A expression in human MDA-MB-231 cells at 1 uM after 24 hrs by qPCR analysis; format: functional, cell-based
Outline: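 Gene expression was measured by qPCR in MDA-MB-231 breast cancer cells treated with 1µM compound. GAPDH served as the housekeeping internal control.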

[14] = biological target: Epidermal growth factor receptor (Homo sapiens) (UniProt P00533); experiment: Inhibition of EGF-induced EGFR phosphorylation at Tyr992 in human MDA-MB-231 cells at 1 uM by ELISA; format: cell-based
[15] = system: Mast/stem cell growth factor receptor Kit (Homo sapiens), P10721 [D816H]; experiment: Inhibition of cKit D816H mutant (unknown origin) at 10 uM
Mast/stem cell growth factor receptor Kit (Homo sapiens), P10721 [D816H], sequence (P10721 whole entry D816H): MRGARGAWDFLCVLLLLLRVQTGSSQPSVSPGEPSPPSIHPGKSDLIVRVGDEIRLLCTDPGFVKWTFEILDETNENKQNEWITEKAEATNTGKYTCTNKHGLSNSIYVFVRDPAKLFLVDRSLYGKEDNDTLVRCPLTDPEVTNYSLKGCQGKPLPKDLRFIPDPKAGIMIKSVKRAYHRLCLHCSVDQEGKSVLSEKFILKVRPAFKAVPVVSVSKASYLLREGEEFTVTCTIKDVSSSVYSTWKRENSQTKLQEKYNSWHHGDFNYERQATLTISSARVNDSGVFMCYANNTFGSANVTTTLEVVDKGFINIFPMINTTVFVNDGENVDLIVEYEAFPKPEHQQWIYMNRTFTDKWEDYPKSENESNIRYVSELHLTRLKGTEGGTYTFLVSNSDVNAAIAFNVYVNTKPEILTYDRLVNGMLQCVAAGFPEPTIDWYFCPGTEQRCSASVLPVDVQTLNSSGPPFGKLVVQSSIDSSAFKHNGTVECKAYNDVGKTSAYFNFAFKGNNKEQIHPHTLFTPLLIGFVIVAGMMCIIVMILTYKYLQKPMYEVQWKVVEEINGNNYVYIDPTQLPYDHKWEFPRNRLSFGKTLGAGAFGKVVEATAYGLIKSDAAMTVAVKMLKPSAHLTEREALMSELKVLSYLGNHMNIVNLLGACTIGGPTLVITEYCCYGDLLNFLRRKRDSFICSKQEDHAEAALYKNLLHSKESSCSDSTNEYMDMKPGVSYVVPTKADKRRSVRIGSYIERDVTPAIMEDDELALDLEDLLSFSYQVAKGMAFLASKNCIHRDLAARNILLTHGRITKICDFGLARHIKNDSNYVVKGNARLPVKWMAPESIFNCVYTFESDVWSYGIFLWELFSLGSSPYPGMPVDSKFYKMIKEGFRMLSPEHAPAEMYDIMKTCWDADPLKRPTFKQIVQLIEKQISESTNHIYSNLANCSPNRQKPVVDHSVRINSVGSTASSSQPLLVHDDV
Outline: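 Cell-free kinase profiling was run as a standard 33P-ATP-based in vitro kinase assay.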

[16] = biological target: Phosphodiesterase 3 (Homo sapiens) (UniProt Q14432+Q13370); experiment: Inhibition of PDE3 CAT (unknown origin) activity at 1 to 10 uM; format: protein assay
Outline: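 Recombinant PDE isoform activity was read by fluorescence polarization. A binding reagent complexes with the nucleotide monophosphate that the phosphodiesterase generates from cAMP/cGMP, and this raises the polarization of the labelled substrate. Reference standards were PDE1A3 10µM IBMX, PDE2A3 1nM BAY 60-7550, PDE3CAT 1µM cilostazol, PDE4CAT rolipram, PDE5CAT 0.1µM sildenafil, PDE7A […], PDE8A1 10µM BRL-50481, PDE9A1 1µM SB 36216 and PDE11A1 dipyridamole.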

MCF7 [17] = experiment: Antiinvasion activity in human MCF7 cells assessed as inhibition of FBS-induced cell invaded to matrigel coated invasion chamber at 1 uM after 24 hrs by Transwell invasion assay; format: functional, cell-based
[18] = biological target: Phosphodiesterase 6 (Homo sapiens) (UniProt Q13956+P18545+P35913+O43924+P16499+P51160); experiment: Inhibition of PDE6AB (unknown origin) activity at 1 to 10 uM; format: protein assay
Outline: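 PDE6AB activity was measured by radiometric assay, a modification of the Thompson and Appleman two-step method. Sildenafil 1µM served as reference standard.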

[19] = biological target: Epidermal growth factor receptor (Homo sapiens) (UniProt P00533); experiment: Inhibition of EGF-induced EGFR phosphorylation at Tyr1173 in human MCF7 cells at 0.1 uM by ELISA; format: cell-based
[20] = biological target: Epidermal growth factor receptor (Homo sapiens) (UniProt P00533); experiment: Inhibition of EGF-induced EGFR2 phosphorylation in human MDA-MB-231 cells at 1 uM by ELISA; format: cell-based; outline: as §2
[21] = biological target: Receptor-type tyrosine-protein kinase FLT3 (Homo sapiens) (UniProt P36888); experiment: Inhibition of Flt3 (unknown origin) at 10 uM
Receptor-type tyrosine-protein kinase FLT3 (Homo sapiens), sequence (P36888 whole entry): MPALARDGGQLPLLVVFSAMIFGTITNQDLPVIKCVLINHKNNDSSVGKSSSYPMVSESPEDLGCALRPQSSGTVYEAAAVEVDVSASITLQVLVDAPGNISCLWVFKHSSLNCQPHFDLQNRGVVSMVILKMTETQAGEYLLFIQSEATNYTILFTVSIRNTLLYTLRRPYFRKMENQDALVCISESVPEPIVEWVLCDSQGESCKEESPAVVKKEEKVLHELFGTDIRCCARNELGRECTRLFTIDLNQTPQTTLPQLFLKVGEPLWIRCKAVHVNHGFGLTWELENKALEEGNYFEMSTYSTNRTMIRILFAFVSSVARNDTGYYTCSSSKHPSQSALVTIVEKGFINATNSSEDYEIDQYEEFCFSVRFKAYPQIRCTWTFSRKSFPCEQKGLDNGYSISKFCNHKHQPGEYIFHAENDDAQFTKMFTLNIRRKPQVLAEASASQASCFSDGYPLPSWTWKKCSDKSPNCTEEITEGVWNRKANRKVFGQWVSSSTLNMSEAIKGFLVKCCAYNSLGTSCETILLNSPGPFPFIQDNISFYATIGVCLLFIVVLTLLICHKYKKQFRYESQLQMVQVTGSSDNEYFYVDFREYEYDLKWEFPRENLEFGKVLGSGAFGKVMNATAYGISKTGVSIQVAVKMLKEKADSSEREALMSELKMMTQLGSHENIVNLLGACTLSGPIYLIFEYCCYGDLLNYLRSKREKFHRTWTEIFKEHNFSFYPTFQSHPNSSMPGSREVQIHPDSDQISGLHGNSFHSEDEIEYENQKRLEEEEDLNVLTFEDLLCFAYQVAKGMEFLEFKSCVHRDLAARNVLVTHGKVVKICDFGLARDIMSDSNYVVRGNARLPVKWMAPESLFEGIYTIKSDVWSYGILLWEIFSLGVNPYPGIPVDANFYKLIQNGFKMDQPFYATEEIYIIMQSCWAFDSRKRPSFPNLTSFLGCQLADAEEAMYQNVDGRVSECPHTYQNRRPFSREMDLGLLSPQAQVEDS

MCF7 [22] = experiment: Induction of apoptosis in human […] cells assessed as loss of mitochondrial membrane potential at 5 uM after 24 hrs by JC-1 staining based flow cytometry; format: functional, cell-based
Outline: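 Cells given 5μM compound for 24 h, trypsinized, stained with JC-1 (1μg/ml) in medium 15 min at 37°C, PBS-washed, analysed by flow cytometry on FL1 and FL2 channels.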

MDA-MB-231 [23] = experiment: Induction of cAMP level in human MDA-MB-231 cells at 0.1 to 25 uM in presence of forskolin; format: functional, cell-based
Outline: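 MDA-MB-231 cells serum-starved for 4 h, treated with 500μM IBMX for 30 min, then exposed to compound for a further 30 min. Cellular cAMP read by HTRF kit.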

[24] = biological target: RAC-alpha serine/threonine-protein kinase (Homo sapiens) (UniProt P31749); experiment: Inhibition of EGF-induced AKT phosphorylation in human MCF7 cells at 1 uM by ELISA; format: cell-based
RAC-alpha serine/threonine-protein kinase (Homo sapiens), sequence (P31749 whole entry): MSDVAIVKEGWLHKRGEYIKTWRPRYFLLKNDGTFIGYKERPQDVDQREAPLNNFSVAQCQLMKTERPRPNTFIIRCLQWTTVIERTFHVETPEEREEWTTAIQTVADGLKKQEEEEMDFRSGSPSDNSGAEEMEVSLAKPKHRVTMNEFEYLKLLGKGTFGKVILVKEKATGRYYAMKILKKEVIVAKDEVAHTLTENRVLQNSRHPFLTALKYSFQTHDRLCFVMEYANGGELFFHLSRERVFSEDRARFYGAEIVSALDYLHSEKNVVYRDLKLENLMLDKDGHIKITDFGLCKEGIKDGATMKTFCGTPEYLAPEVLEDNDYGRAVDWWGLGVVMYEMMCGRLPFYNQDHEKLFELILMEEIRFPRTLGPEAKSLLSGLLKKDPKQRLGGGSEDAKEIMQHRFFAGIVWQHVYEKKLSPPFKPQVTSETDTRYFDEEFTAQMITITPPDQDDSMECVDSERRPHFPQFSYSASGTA

[25] = biological target: RAC-alpha serine/threonine-protein kinase (Homo sapiens) (UniProt P31749); experiment: Inhibition of basal level AKT phosphorylation in human MDA-MB-231 cells at 1 uM by ELISA; format: cell-based

**Q.** Which results are given for `CCN(CC)CCO/N=C(\c1ccc(SC)cc1)c1cccc2ccccc12.O=C(O)C(=O)O`?
**A.** Activity (MCF7 [1]): 0.4%; IC50 (HEK293): 20 µM; Activity (MCF7 [2]): 12.46%; Activity (MDA-MB-231 [3]): 13.65%; Activity (MDA-MB-231 [4]): 2.74%; EC50 (MDA-MB-231 [5]): 1 µM; inhibition in vivo at 16 mg/kg (MCF7 [6]): 50%; Activity (MCF7 [7]): 16.82%; Activity (MCF7 [8]): 11.48%

**Q.** What does the source list for `CCN(CC)CCO/N=C(\c1ccc(SC)cc1)c1cccc2ccccc12`?
**A.** Activity (MCF7 [9]): inactive; inhibition [10]: Active; Activity (MDA-MB-231 [11]): inactive; inhibition [12]: inactive; inhibition (MDA-MB-231 [13]): Active; inhibition [14]: Active; inhibition [15]: inactive; inhibition [16]: inactive; Activity (MCF7 [17]): Active; inhibition [18]: inactive; inhibition [19]: Active; inhibition [20]: Active; inhibition [21]: inactive; Activity (MCF7 [22]): Active; Activity (MDA-MB-231 [23]): Active; inhibition [24]: Active; inhibition [25]: inactive
